Assay results pooled from the literature.
Protocols differ between the studies behind these lines.
Effect on: cell growth or viability

`Nc1n[nH]c2cc(I)ccc12` gave a GI50 of greater than 10000 nM (BaF3; CCK-8).
For `COc1ccccc1S(=O)(=O)Nc1ccc2c(c1)CN(C)C(=O)N2`, the GI50 was 8000 nM (NALM-6; ATP luminescence).
`CC(C)(C)n1ncc2c(Nc3ccc(OC(F)(F)F)cc3)ncnc21` gave an EC50 of greater than 10000 nM (BaF3; ATP luminescence).
`COc1cc(-c2ccc(-c3ccc(C(=N)N)nc3)s2)cc(OC)c1OC` gave a GI50 of 14600 nM (SF-268; SRB).
`CNC(=O)c1ccccc1Sc1ccc2c(/C=C/c3ccccn3)n[nH]c2c1` has a GI50 of 1310 nM (BaF3; ATP luminescence; 72 h).
`COc1ccc(NC(=O)Nc2ccc(OCc3ncc(C)c(OC)c3C)cc2)cc1` gave an IC50 of greater than 100000 nM (L02; MTT; 72 h).
`O=C(N/N=C/c1c(O)ccc2ccccc12)c1cc(-c2ccc3ccccc3c2)n[nH]1` has an IC50 of 1800 nM (WM-115; MTS; 72 h).
The IC50 of `COc1ccc(NC(=O)Nc2ccc(OCc3nccc(OCC(F)(F)F)c3C)cc2)cc1` is reported as greater than 100000 nM (L02; MTT; 72 h).
The IC50 of `Oc1ccc(Nc2nc(-c3ccc(Cl)cc3)cs2)cc1` is reported as 23800 nM (WM-115; MTS; 48 h).
`COc1ccnc(COc2ccc(NC(=O)Nc3cccc(C(F)(F)F)c3)cc2)c1OC` gave an IC50 of greater than 100000 nM (L02; MTT; 72 h).
`COc1cc(N2CCC(N3CCN(C)CC3)CC2)ccc1Nc1ncc(Cl)c(Nc2ccccc2P(C)(C)=O)n1` has a GI50 of 2100 nM (BaF3; 72 h).
The inhibition of `O=C1Nc2ccccc2C1=NNc1nnc2n1N=C(c1ccccc1)CS2` is reported as 31% (SF-268; SRB; 10 µM).
`COc1ccc(-c2ccc(-c3ccc(C(=N)N)nc3)s2)cc1` has a GI50 of 1760 nM (SF-268; SRB).
For `CNC(=O)c1ccccc1Sc1ccc2c(N)n[nH]c2c1`, the GI50 was 7900 nM (BaF3; CCK-8).
The GI50 of `C=CC(=O)N1CCC[C@@H](n2nc(-c3ccc(Oc4ccccc4)cc3)c3c(N)ncnc32)C1` is reported as 2800 nM (NALM-6; ATP luminescence; 72 h).
`COc1cccc(Oc2ccccc2NC(=O)CNC(=O)c2cccc3ccccc23)c1` gave a GI50 of 550 nM (SF-268; SRB; 48 h).
The GI50 of `CNC(=O)c1cc(Oc2ccc(NC(=O)Nc3ccc(Cl)c(C(F)(F)F)c3)c(F)c2)ccn1` is reported as 1820 nM (BaF3; ATP luminescence; 72 h).
